Source: ChEMBL document CHEMBL1155278, “3,4-Diaryl-isoxazoles and -imidazoles as potent dual inhibitors of p38alpha mitogen activated protein kinase and casein kinase 1delta” (J Med Chem, 2009)
Values belong to the molecule of their own block, whether it stands above or below them. Calls of active or inactive are those of the source. The rule behind the calls is not given here.

Assays:
[1] = target: T1, Casein kinase I isoform delta (Homo sapiens, UniProt P48730); assay: Inhibition of recombinant CK1delta kinase domain at 10 nM by ATP competitive binding assay
Target sequence in this assay (P48730 whole entry, looked up, the tested form may be a part, canonical isoform): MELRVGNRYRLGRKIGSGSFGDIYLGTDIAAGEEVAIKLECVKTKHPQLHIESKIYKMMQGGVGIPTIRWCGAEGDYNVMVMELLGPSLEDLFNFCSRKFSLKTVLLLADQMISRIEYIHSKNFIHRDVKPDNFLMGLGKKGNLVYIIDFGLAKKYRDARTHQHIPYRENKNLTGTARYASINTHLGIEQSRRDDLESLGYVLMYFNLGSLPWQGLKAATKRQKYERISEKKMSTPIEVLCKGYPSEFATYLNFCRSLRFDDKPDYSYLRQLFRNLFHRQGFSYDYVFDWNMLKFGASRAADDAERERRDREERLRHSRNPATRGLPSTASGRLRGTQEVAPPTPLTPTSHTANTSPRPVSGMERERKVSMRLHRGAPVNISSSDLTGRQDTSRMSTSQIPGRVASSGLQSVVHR

[2] = target: Casein kinase I isoform delta (Rattus norvegicus) (UniProt Q06486); assay: Inhibition of GST-fused rat CK1delta at 10 nM by Cherenkov counting in presence of 20 uM ATP
[3] = tested on: Casein kinase I isoform delta (Rattus norvegicus), Q06486 [M82F]; assay: Inhibition of GST-fused rat CK1delta M82F mutant at 10 nM by Cherenkov counting in presence of 20 uM ATP
[4] = Cell cycle arrest in human AC1-M88 cells assessed as accumulation at subG1 phase at 0.26 uM after 48 hrs by propidium iodide staining-based FACS analysis; type: functional
[5] = Cell cycle arrest in human AC1-M88 cells assessed as accumulation at G1 phase at 0.26 uM after 48 hrs by propidium iodide staining-based FACS analysis; type: functional
Method in brief: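 AC1-M88 cells (extravillous trophoblast fused with the Jeg-3 choriocarcinoma mutant AC1-1) were grown in DMEM/F-12 with 10% FCS at 37 °C in humidified 5% CO2. Cells were exposed to compound for 48 h alongside a DMSO control (0.004% final), then fixed and stained with propidium iodide. Cell cycle was read by flow cytometry with the Cycle Test Plus kit.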

[6] = Cell cycle arrest in human AC1-M88 cells assessed as accumulation at S phase at 0.26 uM after 48 hrs by propidium iodide staining-based FACS analysis; type: functional
[7] = Cell cycle arrest in human AC1-M88 cells assessed as accumulation at G2 phase at 0.26 uM after 48 hrs by propidium iodide staining-based FACS analysis; type: functional
[8] = target: T2, Serine/threonine-protein kinase Sgk1 (Homo sapiens) (UniProt O00141); assay: Inhibition of SGK1 assessed as residual activity at 0.1 uM by Cherenkov counting relative to control in presence of 20 uM ATP
T2 sequence (whole entry): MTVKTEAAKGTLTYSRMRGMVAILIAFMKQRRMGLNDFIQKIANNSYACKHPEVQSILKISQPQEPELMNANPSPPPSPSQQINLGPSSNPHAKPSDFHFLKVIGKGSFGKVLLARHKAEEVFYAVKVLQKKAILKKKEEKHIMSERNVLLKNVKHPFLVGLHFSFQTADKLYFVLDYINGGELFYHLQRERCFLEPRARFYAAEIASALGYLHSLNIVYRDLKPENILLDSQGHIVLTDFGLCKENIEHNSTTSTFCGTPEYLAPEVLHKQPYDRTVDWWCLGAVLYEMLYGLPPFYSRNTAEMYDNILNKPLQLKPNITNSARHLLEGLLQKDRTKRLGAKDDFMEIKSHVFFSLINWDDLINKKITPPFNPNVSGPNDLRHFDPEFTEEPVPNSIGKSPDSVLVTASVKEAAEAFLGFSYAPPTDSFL
Method in brief: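 Single-concentration screen at 0.1 μM in a 76-kinase panel. ATP for each kinase was set near its Km for ATP. Residual activity is given as a percentage of control assays without compound, mean of n = 3 ± SD.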

[9] = target: Serine/threonine-protein kinase pim-1 (Homo sapiens) (UniProt P11309); assay: Inhibition of PIM1 assessed as residual activity at 0.1 uM by Cherenkov counting relative to control in presence of 20 uM ATP
Method in brief: (§1)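 Single-concentration selectivity screen at 0.1 μM against a panel of 76 protein kinases. Each kinase was run at an ATP level approximating its Km for ATP. Output is mean residual activity as % of the control assay without compound, n = 3 ± SD.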

[10] = target: Serine/threonine-protein kinase PAK 4 (Homo sapiens) (UniProt O96013); assay: Inhibition of PAK4 assessed as residual activity at 0.1 uM by Cherenkov counting relative to control in presence of 5 uM ATP; method in brief: as §1
[11] = target: T1, Casein kinase I isoform delta; assay: Inhibition of recombinant CK1delta kinase domain at 10 nM by ATP competitive binding assay
Target sequence in this assay (P48730 whole entry, looked up, the tested form may be a part, canonical isoform): as the sequence (P48730 whole entry, looked up, the tested form may be a part, canonical isoform) above

[12] = target: Serine/threonine-protein kinase N2 (Homo sapiens) (UniProt Q16513); assay: Inhibition of PRK2 assessed as residual activity at 10 uM by Cherenkov counting relative to control in presence of 5 uM ATP
Method in brief: (§2)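 Single-concentration profiling at 10 μM in a 78-kinase panel. Kinase activity is expressed as a percentage of control assays run without compound.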

[13] = target: Serine/threonine-protein kinase pim-1 (Homo sapiens) (UniProt P11309); assay: Inhibition of PIM1 assessed as residual activity at 10 uM by Cherenkov counting relative to control in presence of 20 uM ATP
[14] = target: Ribosomal protein S6 kinase alpha-1 (Homo sapiens) (UniProt Q15418); assay: Inhibition of RSK1 assessed as residual activity at 10 uM by Cherenkov counting relative to control; method in brief: as §2
[15] = target: T1, Casein kinase I isoform delta; assay: Inhibition of CK1delta by Cherenkov counting in presence of 20 uM ATP
Target sequence in this assay (P48730 whole entry, the tested form may be a part, canonical isoform): as the sequence (P48730 whole entry, looked up, the tested form may be a part, canonical isoform) above

[16] = target: Mitogen-activated protein kinase 9 (Homo sapiens) (UniProt P45984); assay: Inhibition of JNK2 at 10 uM by Cherenkov counting in presence of 20 uM ATP
[17] = target: Mitogen-activated protein kinase 10 (Homo sapiens) (UniProt P53779); assay: Inhibition of JNK3 at 10 uM by Cherenkov counting in presence of 20 uM ATP
[18] = target: T1, Casein kinase I isoform delta; assay: Inhibition of recombinant CK1delta kinase domain at 5 nM by ATP competitive binding assay
Target sequence in this assay (P48730 whole entry, looked up, the tested form may be a part, canonical isoform): as the sequence (P48730 whole entry, looked up, the tested form may be a part, canonical isoform) above

[19] = Cell cycle arrest in human AC1-M88 cells assessed as accumulation at subG1 phase at 0.38 uM after 48 hrs by propidium iodide staining-based FACS analysis; type: functional
[20] = Cell cycle arrest in human AC1-M88 cells assessed as accumulation at G1 phase at 0.38 uM after 48 hrs by propidium iodide staining-based FACS analysis; type: functional
[21] = Cell cycle arrest in human AC1-M88 cells assessed as accumulation at S phase at 0.38 uM after 48 hrs by propidium iodide staining-based FACS analysis; type: functional
[22] = Cell cycle arrest in human AC1-M88 cells assessed as accumulation at G2 phase at 0.38 uM after 48 hrs by propidium iodide staining-based FACS analysis; type: functional
[23] = target: Casein kinase I isoform delta (Rattus norvegicus) (UniProt Q06486); details: 5 nM
[24] = tested on: Casein kinase I isoform delta (Rattus norvegicus), Q06486 [M82F]; details: 5 nM

Chain of Serine/threonine-protein kinase pim-1 (Homo sapiens) (P11309 whole entry, looked up): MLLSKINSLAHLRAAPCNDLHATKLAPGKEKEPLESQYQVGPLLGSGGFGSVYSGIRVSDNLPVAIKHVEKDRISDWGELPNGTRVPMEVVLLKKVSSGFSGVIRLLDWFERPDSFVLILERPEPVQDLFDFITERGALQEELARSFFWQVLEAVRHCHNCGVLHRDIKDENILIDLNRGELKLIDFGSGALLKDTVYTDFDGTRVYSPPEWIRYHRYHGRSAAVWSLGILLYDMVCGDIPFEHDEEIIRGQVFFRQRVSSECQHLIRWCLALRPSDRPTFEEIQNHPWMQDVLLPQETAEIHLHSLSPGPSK
Chain of Serine/threonine-protein kinase PAK 4 (Homo sapiens) (O96013 whole entry, looked up, the tested form may be a part, canonical isoform): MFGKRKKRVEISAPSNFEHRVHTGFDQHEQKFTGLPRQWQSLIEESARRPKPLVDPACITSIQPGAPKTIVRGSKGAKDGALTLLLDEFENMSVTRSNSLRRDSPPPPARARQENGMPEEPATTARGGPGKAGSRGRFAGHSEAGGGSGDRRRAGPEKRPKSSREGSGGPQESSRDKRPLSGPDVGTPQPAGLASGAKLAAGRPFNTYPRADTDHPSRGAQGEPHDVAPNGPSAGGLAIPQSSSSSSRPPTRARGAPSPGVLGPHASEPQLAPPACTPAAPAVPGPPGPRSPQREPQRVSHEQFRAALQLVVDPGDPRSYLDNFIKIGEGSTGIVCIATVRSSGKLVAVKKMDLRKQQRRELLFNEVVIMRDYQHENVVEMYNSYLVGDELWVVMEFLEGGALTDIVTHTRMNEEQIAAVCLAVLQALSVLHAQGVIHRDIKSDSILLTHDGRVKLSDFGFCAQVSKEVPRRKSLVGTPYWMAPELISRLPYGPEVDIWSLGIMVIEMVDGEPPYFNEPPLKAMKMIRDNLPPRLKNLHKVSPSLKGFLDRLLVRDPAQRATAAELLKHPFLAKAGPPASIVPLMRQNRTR
Chain of Casein kinase I isoform delta (Rattus norvegicus) (Q06486 whole entry, looked up, the tested form may be a part, canonical isoform): as the sequence (P48730 whole entry, looked up, the tested form may be a part, canonical isoform) above, with I381V counted along it
Chain of Casein kinase I isoform delta (Rattus norvegicus), Q06486 [M82F] (Q06486 whole entry M82F, the tested form may be a part, canonical isoform): as the sequence (P48730 whole entry, looked up, the tested form may be a part, canonical isoform) above, with M82F, I381V counted along it
Chain of Ribosomal protein S6 kinase alpha-1 (Homo sapiens) (Q15418 whole entry, canonical isoform): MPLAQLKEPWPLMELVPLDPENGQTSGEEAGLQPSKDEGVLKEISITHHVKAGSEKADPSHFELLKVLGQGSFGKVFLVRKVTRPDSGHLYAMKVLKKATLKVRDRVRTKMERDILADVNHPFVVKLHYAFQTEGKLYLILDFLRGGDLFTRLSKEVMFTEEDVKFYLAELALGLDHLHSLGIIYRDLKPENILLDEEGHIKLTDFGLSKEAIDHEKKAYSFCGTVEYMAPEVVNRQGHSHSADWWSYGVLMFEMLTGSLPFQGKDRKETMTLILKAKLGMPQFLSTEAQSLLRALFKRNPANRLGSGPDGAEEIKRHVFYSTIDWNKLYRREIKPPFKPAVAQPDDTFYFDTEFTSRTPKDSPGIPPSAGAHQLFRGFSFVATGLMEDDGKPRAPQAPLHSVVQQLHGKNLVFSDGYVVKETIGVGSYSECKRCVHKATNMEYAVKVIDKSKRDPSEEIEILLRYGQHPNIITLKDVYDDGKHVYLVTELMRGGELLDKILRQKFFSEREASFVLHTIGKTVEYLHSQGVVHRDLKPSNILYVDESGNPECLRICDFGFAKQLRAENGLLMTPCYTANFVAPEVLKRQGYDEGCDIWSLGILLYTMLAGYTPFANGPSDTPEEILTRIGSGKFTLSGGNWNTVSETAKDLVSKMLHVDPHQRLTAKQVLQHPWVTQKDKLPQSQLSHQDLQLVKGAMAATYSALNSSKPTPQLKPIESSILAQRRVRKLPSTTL
Chain of Serine/threonine-protein kinase N2 (Homo sapiens) (Q16513 whole entry, looked up): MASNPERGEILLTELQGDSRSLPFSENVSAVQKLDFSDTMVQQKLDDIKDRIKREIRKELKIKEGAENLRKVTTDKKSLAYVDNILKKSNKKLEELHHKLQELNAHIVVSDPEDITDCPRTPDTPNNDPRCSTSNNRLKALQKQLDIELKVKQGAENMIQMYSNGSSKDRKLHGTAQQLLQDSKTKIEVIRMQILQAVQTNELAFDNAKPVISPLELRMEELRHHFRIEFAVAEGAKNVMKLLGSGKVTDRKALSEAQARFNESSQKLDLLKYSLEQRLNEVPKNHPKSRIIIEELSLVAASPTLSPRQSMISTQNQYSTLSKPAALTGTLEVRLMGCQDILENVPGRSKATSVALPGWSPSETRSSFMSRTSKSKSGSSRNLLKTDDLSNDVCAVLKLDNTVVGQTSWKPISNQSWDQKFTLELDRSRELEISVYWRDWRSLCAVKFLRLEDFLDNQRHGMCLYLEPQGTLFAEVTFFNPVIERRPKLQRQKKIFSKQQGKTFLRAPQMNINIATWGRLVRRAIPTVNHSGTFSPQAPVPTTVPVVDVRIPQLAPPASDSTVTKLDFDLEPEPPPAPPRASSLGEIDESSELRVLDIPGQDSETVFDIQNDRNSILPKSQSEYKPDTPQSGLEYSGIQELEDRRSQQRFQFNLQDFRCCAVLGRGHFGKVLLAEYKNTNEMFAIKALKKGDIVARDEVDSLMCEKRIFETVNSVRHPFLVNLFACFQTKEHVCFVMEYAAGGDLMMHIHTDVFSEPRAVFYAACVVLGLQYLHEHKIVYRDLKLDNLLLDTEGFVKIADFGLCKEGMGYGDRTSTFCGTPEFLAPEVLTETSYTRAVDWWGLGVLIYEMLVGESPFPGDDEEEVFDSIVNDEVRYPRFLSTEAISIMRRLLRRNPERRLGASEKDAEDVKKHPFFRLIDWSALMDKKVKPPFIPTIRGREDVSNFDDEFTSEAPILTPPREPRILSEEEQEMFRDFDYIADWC
Chain of Mitogen-activated protein kinase 10 (Homo sapiens) (P53779 whole entry, the tested form may be a part, canonical isoform): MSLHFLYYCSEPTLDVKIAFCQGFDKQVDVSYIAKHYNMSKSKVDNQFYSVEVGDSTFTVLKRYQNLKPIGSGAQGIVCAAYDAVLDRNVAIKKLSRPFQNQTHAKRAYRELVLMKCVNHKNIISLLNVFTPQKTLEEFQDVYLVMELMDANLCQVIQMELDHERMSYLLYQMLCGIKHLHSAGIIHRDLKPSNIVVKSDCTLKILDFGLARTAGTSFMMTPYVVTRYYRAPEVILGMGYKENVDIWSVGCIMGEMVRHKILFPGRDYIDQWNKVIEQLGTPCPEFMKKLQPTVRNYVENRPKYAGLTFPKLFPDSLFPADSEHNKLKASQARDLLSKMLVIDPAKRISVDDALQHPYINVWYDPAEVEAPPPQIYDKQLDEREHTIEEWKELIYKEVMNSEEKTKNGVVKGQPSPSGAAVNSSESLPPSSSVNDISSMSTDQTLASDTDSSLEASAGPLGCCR

inhibition [1]: 10% | inhibition [2]: Active | inhibition [3]: inactive | Activity [8]: 87% | Activity [9]: 109% | Activity [10]: 98% | inhibition [11]: 10%
SMILES: COc1ccc(/C=C/C(=O)Nc2cc(-c3[nH]c([S+](C)[O-])nc3-c3ccc(F)cc3)ccn2)c(OC)c1 (stereo not given)
Activity [4]: 77.1% | Activity [5]: 12% | Activity [6]: 3.95% | Activity [7]: 5.32%

Activity [12]: 98% | Activity [13]: 89% | Activity [14]: 83%
SMILES: CC(C)c1noc(-c2ccc(F)cc2)c1-c1ccncc1

Activity [12]: 88% | Activity [13]: 100% | IC50 [15]: 230 nM | inhibition [16]: 87% | inhibition [17]: 72% | Activity [14]: 79%
SMILES: CC(C)c1onc(-c2ccc(F)cc2)c1-c1ccncc1

inhibition [18]: 18% | Activity [8]: 87% | Activity [9]: 98% | Activity [10]: 81% | inhibition [23]: Active | inhibition [24]: inactive
SMILES: COc1ccc(/C=C/C(=O)Nc2cc(-c3[nH]c(SC)nc3-c3ccc(F)cc3)ccn2)c(OC)c1
Activity [19]: 87.1% | Activity [20]: 6.3% | Activity [21]: 2.41% | Activity [22]: 3.08%
